Reference: ChEMBL document CHEMBL1156009, “Eleven amino acid glucagon-like peptide-1 receptor agonists with antidiabetic activity” (J Med Chem, 2009)
Active and inactive are the calls of the source. The rule behind the calls is not given here. Square brackets hold non-standard residues; d marks the D form. Peptide text beside a SMILES is read from it. Bip(2'-Et-4'-OMe) = CCc1cc(OC)ccc1-c1ccc(C[C@H](N)C(=O)O)cc1; Bip(2'-Me) = Cc1ccccc1-c1ccc(C[C@H](N)C(=O)O)cc1; αMePhe(2,6-F2) = C[C@](N)(Cc1c(F)cccc1F)C(=O)O; αMePhe(2-F) = C[C@](N)(Cc1ccccc1F)C(=O)O; Aib = CC(C)(N)C(=O)O

Experiments:
[1] = molecular target: Glucagon-like peptide 1 receptor (Homo sapiens, UniProt P43220); experiment: Agonist activity at human GLP1R expressed in CHO cells assessed as stimulation of intracellular [3H]cAMP accumulation after 30 mins by scintillation proximity assay; assay type: functional, cell-based
Chain of Glucagon-like peptide 1 receptor (Homo sapiens, UniProt P43220) (P43220 whole entry): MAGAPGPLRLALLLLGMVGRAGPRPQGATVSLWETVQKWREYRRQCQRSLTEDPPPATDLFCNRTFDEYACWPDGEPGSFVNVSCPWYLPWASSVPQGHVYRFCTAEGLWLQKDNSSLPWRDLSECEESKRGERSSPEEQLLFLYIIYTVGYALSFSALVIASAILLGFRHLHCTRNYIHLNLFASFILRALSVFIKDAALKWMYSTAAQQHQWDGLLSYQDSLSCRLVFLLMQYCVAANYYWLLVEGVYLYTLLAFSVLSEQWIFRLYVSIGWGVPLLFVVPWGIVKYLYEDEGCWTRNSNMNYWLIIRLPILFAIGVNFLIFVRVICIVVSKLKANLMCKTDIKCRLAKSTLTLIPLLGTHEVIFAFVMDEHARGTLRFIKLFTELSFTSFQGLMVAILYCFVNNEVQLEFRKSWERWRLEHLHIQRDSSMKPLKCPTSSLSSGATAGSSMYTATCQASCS
In short: (§1)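 CHO cells stably expressing human or mouse GLP-1R, grown in F-12 with 10% FBS plus Geneticin (0.4 mg/mL human, 1 mg/mL mouse), plated 2×10^4/well overnight. Half-log dilutions made in DMSO, then in DPBS with 0.1 mM IBMX and 0.05% BSA (final 1% DMSO). Cells exposed 30 min. cAMP read by SPA and converted to pmol via standard curve. Duplicates, at least three separate runs.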

[2] = Half life in patient with type 2 diabetes at 2.5 to 25 nmol, iv administered as bolus dose; assay type: ADME, organism-based; conditions: human, in vivo
[3] = molecular target: T1, Glucagon-like peptide 1 receptor (Mus musculus, UniProt O35659); experiment: Agonist activity at mouse GLP1R expressed in CHO cells assessed as stimulation of intracellular [3H]cAMP accumulation by scintillation proximity assay; assay type: functional, cell-based; in short: as §1
T1 sequence (O35659 whole entry): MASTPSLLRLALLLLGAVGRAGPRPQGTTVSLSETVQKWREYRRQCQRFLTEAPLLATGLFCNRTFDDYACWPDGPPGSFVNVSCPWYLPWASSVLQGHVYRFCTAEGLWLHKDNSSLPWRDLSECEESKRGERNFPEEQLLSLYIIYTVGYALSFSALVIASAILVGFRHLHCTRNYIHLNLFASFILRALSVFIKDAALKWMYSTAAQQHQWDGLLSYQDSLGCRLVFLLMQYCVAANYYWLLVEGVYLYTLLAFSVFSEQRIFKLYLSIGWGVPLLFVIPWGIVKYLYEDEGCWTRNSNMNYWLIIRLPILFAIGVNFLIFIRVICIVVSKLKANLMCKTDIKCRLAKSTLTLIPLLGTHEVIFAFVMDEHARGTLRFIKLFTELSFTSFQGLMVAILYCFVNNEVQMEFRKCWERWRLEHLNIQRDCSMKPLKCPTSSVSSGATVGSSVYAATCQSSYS

Mus musculus [4] = experiment: Antidiabetic activity in insulin-resistant ob/ob mouse assessed as reduction in plasma glucose level at 300 nmol/kg, sc administered 30 mins before glucose infusion measured after 30 to 180 mins of glucose challenge by intraperitoneal glucose tolerance test; assay type: functional, organism-based
In short: (§2)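 Male ob/ob mice, 19 weeks old, 6 per group, randomized on fed glucose and body weight. After an 18 h fast, single sc dose in 1:1 propylene glycol/20 mM sodium phosphate pH 7.4 (0.1 mL/100 g) at -30 min. 2 g/kg glucose (50%) given ip at time 0. Tail bleeds at 0, 30, 60, 120 and 180 min into K-EDTA. Glucose measured on analyzer, insulin by ultrasensitive mouse ELISA. ANOVA with Dunnett's test versus vehicle.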

Mus musculus [5] = experiment: Antidiabetic activity in insulin-resistant ob/ob mouse assessed as increase in plasma insulin level at 300 nmol/kg, sc administered 30 mins before glucose infusion measured after 30 mins of glucose challenge by intraperitoneal glucose tolerance test; assay type: functional, organism-based; in short: as §2
Mus musculus [6] = experiment: Antidiabetic activity in insulin-resistant ob/ob mouse assessed as increase in plasma insulin level at 300 nmol/kg, sc administered 30 mins before glucose infusion measured after 60 mins of glucose challenge by intraperitoneal glucose tolerance test; assay type: functional, organism-based; in short: as §2
[7] = Cmax in insulin-resistant ob/ob mouse at 300 nmol/kg, sc up to 24 hrs by LC-MS/MS analysis; assay type: ADME, organism-based; design: dose 300 nmol/kg, route subcutaneous; conditions: in vivo
In short: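 ob/ob mice dosed sc at 300 nmol/kg in 1:1 propylene glycol/20 mM sodium phosphate pH 7.4. Plasma sampled at 1, 2, 4, 6, 8 and 24 h and quantified by LC-MS/MS.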

Canis familiaris = experiment: Tmin in Beagle dog at 67 ug/kg, sc by LC-MS/MS analysis; assay type: ADME, organism-based, Canis lupus familiaris; conditions: in vivo, 0.067 mg/kg
[8] = Mean residence time in Beagle dog at 67 ug/kg, sc by LC-MS/MS analysis; assay type: ADME, organism-based, Canis lupus familiaris; conditions: in vivo, 0.067 mg/kg
[9] = molecular target: T2, Gastric inhibitory polypeptide receptor (Homo sapiens, UniProt P48546); experiment: Agonist activity at GIPR; assay type: functional
T2 sequence (P48546 whole entry): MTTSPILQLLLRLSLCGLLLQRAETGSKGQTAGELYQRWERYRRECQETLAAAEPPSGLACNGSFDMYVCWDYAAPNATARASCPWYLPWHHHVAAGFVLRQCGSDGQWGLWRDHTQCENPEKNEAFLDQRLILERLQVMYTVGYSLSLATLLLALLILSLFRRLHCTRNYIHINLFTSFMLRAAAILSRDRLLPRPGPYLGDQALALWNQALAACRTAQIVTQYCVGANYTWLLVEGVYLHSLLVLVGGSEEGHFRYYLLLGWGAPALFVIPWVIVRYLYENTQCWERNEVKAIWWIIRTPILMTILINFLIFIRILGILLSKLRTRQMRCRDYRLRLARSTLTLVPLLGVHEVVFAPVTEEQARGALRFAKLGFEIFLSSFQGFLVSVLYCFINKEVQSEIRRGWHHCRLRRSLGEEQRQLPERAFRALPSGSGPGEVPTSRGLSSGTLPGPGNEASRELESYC

Glucagon receptor = Glucagon receptor (Homo sapiens, UniProt P47871); experiment: Agonist activity at glucagon receptor; assay type: functional
Chain of Glucagon receptor (P47871 whole entry): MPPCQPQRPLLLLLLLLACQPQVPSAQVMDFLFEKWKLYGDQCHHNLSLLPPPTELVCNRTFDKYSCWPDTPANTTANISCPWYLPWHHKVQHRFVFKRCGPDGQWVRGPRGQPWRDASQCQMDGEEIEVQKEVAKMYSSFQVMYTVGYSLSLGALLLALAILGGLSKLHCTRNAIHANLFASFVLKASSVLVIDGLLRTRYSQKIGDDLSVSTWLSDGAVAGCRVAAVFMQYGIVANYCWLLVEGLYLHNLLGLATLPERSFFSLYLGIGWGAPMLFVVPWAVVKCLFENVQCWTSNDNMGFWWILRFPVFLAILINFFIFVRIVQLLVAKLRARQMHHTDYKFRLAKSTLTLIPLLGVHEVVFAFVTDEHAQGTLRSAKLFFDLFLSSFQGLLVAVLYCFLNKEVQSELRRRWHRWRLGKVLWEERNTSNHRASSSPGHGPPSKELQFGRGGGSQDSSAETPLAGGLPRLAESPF

[10] = Agonist activity at PACAP receptor; assay type: functional
[11] = Agonist activity at VIP receptor; assay type: functional
[12] = molecular target: T3, Parathyroid hormone/parathyroid hormone-related peptide receptor (Homo sapiens, UniProt Q03431); experiment: Agonist activity at PTHR; assay type: functional
T3 sequence (Q03431 whole entry): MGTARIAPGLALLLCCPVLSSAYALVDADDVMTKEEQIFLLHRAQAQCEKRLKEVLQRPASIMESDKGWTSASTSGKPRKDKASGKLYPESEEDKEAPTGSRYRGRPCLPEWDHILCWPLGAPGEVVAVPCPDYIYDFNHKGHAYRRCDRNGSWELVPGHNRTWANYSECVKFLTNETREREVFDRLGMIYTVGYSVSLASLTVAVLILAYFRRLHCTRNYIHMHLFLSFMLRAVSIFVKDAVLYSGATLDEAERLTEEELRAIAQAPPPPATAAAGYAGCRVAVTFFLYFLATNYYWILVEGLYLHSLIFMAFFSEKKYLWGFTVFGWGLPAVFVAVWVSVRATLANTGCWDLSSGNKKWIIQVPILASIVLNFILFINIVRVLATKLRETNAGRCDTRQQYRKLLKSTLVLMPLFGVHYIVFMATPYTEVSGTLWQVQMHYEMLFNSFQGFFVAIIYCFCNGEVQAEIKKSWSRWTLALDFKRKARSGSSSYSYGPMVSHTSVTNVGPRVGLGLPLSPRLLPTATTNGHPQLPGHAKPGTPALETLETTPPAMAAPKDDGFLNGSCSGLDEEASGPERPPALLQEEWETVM

Mus musculus [13] = experiment: Antidiabetic activity in insulin-resistant ob/ob mouse assessed as reduction in plasma glucose level at 30 nmol/kg, sc administered 30 mins before glucose infusion measured after 30 to 180 mins of glucose challenge by intraperitoneal glucose tolerance test; assay type: functional, organism-based; in short: as §2
Mus musculus [14] = experiment: Antidiabetic activity in insulin-resistant ob/ob mouse assessed as increase in plasma insulin level at 30 nmol/kg, sc administered 30 mins before glucose infusion measured after 30 to 180 mins of glucose challenge by intraperitoneal glucose tolerance test; assay type: functional, organism-based; in short: as §2

| SMILES | EC50 [1] [nM] | EC50 [3] [µM] | Activity (Mus musculus [4]) | Activity (Mus musculus [5]) | Activity (Mus musculus [6]) | Cmax [7] [nM] | Tmin (Canis familiaris) [h] | other results |
| --- | --- | --- | --- | --- | --- | --- | --- | --- |
| CC[C@H](C)[C@H](NC(=O)[C@H](Cc1ccccc1)NC(=O)[C@H](CCC(=O)O)NC(=O)[C@H](CCCCN)NC(=O)[C@H](C)NC(=O)[C@H](C)NC(=O)[C@H](CCC(N)=O)NC(=O)CNC(=O)[C@H](CCC(=O)O)NC(=O)[C@H](CC(C)C)NC(=O)[C@@H](NC(=O)[C@H](CO)NC(=O)[C@H](CO)NC(=O)[C@@H](NC(=O)[C@H](CC(=O)O)NC(=O)[C@H](CO)NC(=O)[C@@H](NC(=O)[C@H](Cc1ccccc1)NC(=O)[C@@H](NC(=O)CNC(=O)[C@H](CCC(=O)O)NC(=O)[C@H](C)NC(=O)[C@@H](N)Cc1cnc[nH]1)[C@@H](C)O)[C@@H](C)O)C(C)C)[C@@H](C)O)C(=O)N[C@@H](C)C(=O)N[C@@H](Cc1c[nH]c2ccccc12)C(=O)N[C@@H](CC(C)C)C(=O)N[C@H](C(=O)N[C@@H](CCCCN)C(=O)NCC(=O)N[C@@H](CCCN=C(N)N)C(N)=O)C(C)C | 0.034 | – | – | – | – | – | – | half-life [2]: 2 min |
| CCc1cc(OC)ccc1-c1ccc(C[C@H](NC(=O)[C@H](CC(=O)O)NC(=O)[C@H](CO)NC(=O)[C@@H](NC(=O)[C@](C)(Cc2c(F)cccc2F)NC(=O)[C@@H](NC(=O)CNC(=O)[C@H](CCC(=O)O)NC(=O)C(C)(C)NC(=O)[C@@H](N)Cc2cnc[nH]2)[C@@H](C)O)[C@@H](C)O)C(=O)N[C@@H](Cc2ccc(-c3ccccc3C)cc2)C(N)=O)cc1 (H-H[Aib]EGT[αMePhe(2,6-F2)]TSD[Bip(2'-Et-4'-OMe)][Bip(2'-Me)]-NH2) | 0.12 | 0.0008 | Active | Active | Active | > 2000 | 24 | MRT [8]: 20 h |
| CCc1cc(OC)ccc1-c1ccc(C[C@H](NC(=O)[C@H](CC(=O)O)NC(=O)[C@H](CO)NC(=O)[C@@H](NC(=O)[C@](C)(Cc2ccccc2F)NC(=O)[C@@H](NC(=O)CNC(=O)[C@H](CCC(=O)O)NC(=O)C(C)(C)NC(=O)[C@@H](N)Cc2cnc[nH]2)[C@@H](C)O)[C@@H](C)O)C(=O)N[C@@H](Cc2ccc(-c3ccccc3C)cc2)C(N)=O)cc1 (H-H[Aib]EGT[αMePhe(2-F)]TSD[Bip(2'-Et-4'-OMe)][Bip(2'-Me)]-NH2) | 0.087 | 0.0024 | Active | Active | Active | > 2000 | 8 | EC50 [9]: > 10 µM; IC50 [9]: > 10 µM; EC50 (Glucagon receptor): > 10 µM; IC50 (Glucagon receptor): > 10 µM; EC50 [10]: > 10 µM; IC50 [10]: > 10 µM; EC50 [11]: > 10 µM; IC50 [11]: > 10 µM; EC50 [12]: > 10 µM; IC50 [12]: > 10 µM; Activity (Mus musculus [13]): Active; Activity (Mus musculus [14]): Active |
